Test [1] relates to Bel-7402. In words: Cytotoxicity against human BEL-7402 cells assessed as photo-induced growth inhibition upto 2.5 ug/mL after 24 hrs in dark by MTT assay. In kind it is functional. The arrangement: scale not given: the % may be the effect or the level left. The procedure, abridged:
(§1)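 Human hepatoma BEL-7402 cells were incubated with compound (0.03125–2.5 µg/mL) in the dark for 24 h at 37 °C. Cells in the light arm were then irradiated with a 670 nm laser at 10 J/cm² (56 mW/cm² for 3 min); dark-arm cells were not irradiated. Cells were then incubated for 24 h at 37 °C and survival was read by MTT in triplicate. IC50 was reported with 95% confidence limits.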

Test [2] has as its system Bel-7402. In words: Cytotoxicity against human BEL-7402 cells assessed as photo-induced growth inhibition after 24 hrs in dark by MTT assay. Format: functional, cell-based. Conditions: Bel-7402, 24 h. The procedure, abridged:
as §1

In test [3] the test system is Bel-7402. The test is described as follows: Induction of apoptosis in human BEL-7402 cells […] by methyl green-pyronin staining method. Format: functional, cell-based.

The structures appear in SMILES notation. Values after ≈ are worked out from the molar mass of the structure shown. Active and inactive are the calls of the source. The rule behind the calls is not given here.

With `CCC1=C(C)c2cc3[nH]c(cc4nc(c(CC(=O)OC)c5[nH]c(cc1n2)c(C)c5C(=O)OC)C(CCC(=O)OC)=C4C)[C@@]1(C)C3=CC=C(C(=O)OC)[C@H]1C(=O)OC`, the Activity in the test with Bel-7402 [1] is >92%. In the test on Bel-7402 [2], the 50% inhibitory concentration (IC50) turned out to be 1.32 µg/mL (≈ 1.69 µM).

As to `CCC1=C(C)c2cc3[nH]c(cc4nc(c(C(=O)OC)c5[nH]c(cc1n2)c(C)c5C(=O)OC)C(CCC(=O)OC)=C4C)[C@@]1(C)C3=CC=C(C(=O)OC)[C@H]1C(=O)OC`, the Activity in the test with Bel-7402 [1] is >92%. For the same compound, the 50% inhibitory concentration (IC50) in the test with Bel-7402 [2] was 0.27 µg/mL (≈ 0.353 µM).

As to `CCC1=C(C)c2cc3[nH]c(cc4nc(c(C)c5[nH]c(cc1n2)c(C)c5C(=O)OC)C(CCC(=O)OC)=C4C)[C@@]1(C)C3=CC=C(C(=O)OC)[C@H]1C(=O)OC`, the Activity with Bel-7402 [1] is >92%. For the same compound, the IC50 in the test on Bel-7402 [2] turned out to be 0.47 µg/mL (≈ 0.652 µM).

Take `CCC1=C(C)c2cc3[nH]c(cc4nc(c5c6[nH]c(cc1n2)c(C)c6C(=O)C5C(=O)OC)C(CCC(=O)OC)=C4C)[C@@]1(C)C3=CC=C(C(=O)OC)[C@H]1C(=O)OC` (some centres undefined): in the test with Bel-7402 [3], the result was Active. The Activity in the test with Bel-7402 [1] is on record as >92%. Also, the IC50 with Bel-7402 [2] came to 0.26 µg/mL (≈ 0.348 µM).

The values are drawn from ChEMBL document CHEMBL1141607, “Design, synthesis, and in vitro photodynamic activities of benzochloroporphyrin derivatives as tumor photosensitizers” (Bioorg Med Chem Lett, 2008).
